Test results as given in publication PMC3767132 (Organic & biomolecular chemistry, 2012).
Read-outs that look alike come from different tables or passages of the source.

Columns and labels:
hMetAP1 = hMetAP1 (Homo sapiens, UniProt P53582); assay: human MetAP1 enzyme assay; type: biochemical; settings: for b = bottom value in the dose-response curve, hMetAP1: noted only when above 15%
hMetAP2 = hMetAP2 (Homo sapiens, UniProt P50579); assay: human MetAP2 enzyme assay; type: biochemical; settings: for b = bottom value in the dose-response curve, hMetAP2: noted only when above 15%; for inhibition at 10 µM: read-out: inhibition of MetAP2 activity in HTS
hMetAP2, sequence (P50579 whole entry): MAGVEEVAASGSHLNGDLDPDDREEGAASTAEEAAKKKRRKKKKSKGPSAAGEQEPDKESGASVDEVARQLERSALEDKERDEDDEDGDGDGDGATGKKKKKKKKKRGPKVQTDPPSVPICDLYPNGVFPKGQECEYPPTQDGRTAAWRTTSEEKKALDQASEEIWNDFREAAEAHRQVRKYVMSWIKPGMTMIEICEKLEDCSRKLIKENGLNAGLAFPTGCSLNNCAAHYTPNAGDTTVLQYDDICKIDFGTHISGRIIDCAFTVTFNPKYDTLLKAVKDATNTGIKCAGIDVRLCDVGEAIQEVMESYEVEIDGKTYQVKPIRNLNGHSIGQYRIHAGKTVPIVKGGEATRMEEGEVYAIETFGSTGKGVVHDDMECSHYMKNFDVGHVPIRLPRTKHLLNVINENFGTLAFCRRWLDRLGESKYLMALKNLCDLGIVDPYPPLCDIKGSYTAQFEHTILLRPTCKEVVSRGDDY

HUVEC [1] = assay: HUVEC proliferation assay using [3H]-thymidine incorporation; type: cell-based, human
HeLa = HeLa proliferation assay, 3H-T uptake; type: cell-based; settings: Homo sapiens, HeLa, read-out: IC50 3H-T Uptake HeLa
Jurkat-T = assay: Jurkat T proliferation assay, 3H-T uptake; type: cell-based; settings: Homo sapiens, Jurkat, read-out: IC50 3H-T Uptake Jurkat-T
HUVEC [2] = assay: HUVEC cell-viability assay using calcein-AM; type: cell-based, human; settings: Homo sapiens, HUVEC, read-out: IC50 Calcein-AM HUVEC
HFF = HFF cell-viability assay using calcein-AM; type: cell-based, human; settings: for IC50: Homo sapiens, HFF, read-out: IC50 Calcein-AM HFF
SIRT1 = assay: Immunoblot of Ac-p53; type: cell-based, human; settings: for Immunoblot Ac-p53: compound treated HUVEC lysates, 24 h, signal relative to DMSO = 1.0; for effect on the levels of Ac-p53: up to 10 μM, data not shown
Summary of the method: (§1)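 HUVEC were exposed to test compound for 24 h, typically at 5 μM (some up to 10 μM), with DMSO as negative control. Lysates were immunoblotted for Met-14-3-3γ, 14-3-3γ, Ac-p53 and total p53. Band densities were taken as Met-14-3-3γ/14-3-3γ and Ac-p53/p53 per lane, relative to DMSO = 1.0. Ac-p53 was scored −(<2.0), +(2.0–7.0), ++(7.1–11.6), +++(>11.6).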

MetAP = assay: Immunoblot of Met-14-3-3γ; type: cell-based, human; settings: for Immunoblot Met-14-3-3γ: compound treated HUVEC lysates, 24 h, signal relative to DMSO = 1.0; for effect on the levels of Met-14-3-3γ: up to 10 μM, HUVEC, data not shown
Summary of the method: as §1

[3] = IC50 hMetAP1, enzyme assay, 10 μM Co2+
[4] = Homo sapiens, HUVEC, read-out: IC50 HUVEC, proliferation, 3H-T uptake
[5] = read-out: IC50 hMetAP1, enzyme assay, 10 μM Co2+
[6] = read-out: IC50 hMetAP2, enzyme assay, 10 μM Mn2+
[7] = read-out: IC50 HUVEC, proliferation, 3H-T uptake
[8] = Homo sapiens, HUVEC, read-out: IC50 HUVEC

Row | SMILES | IC50 (hMetAP1; [3]) | IC50 (hMetAP2) | IC50 (hMetAP1; [5]) | IC50 (hMetAP2; [6]) | IC50 (HUVEC [1]; [7]) | IC50 (HUVEC [1]; [8]) | also measured
1 | O=C(Nc1cc(F)cc(F)c1)Oc1ccc(Cl)c2cccnc12 [Entry 23, 5-Chloroquinolin-8-yl 3,5-difluorophenylcarbamate] | > 15 µM | > 15 µM | – | – | – | – | IC50 (HUVEC [1]; [4]): 2.2 ± 0.1 µM
2 | N#Cc1ccc2cccc(O)c2n1 [Entry 3] | – | – | > 15 µM | > 15 µM | > 50 µM | – | –
3 | Oc1c(Br)cc(Br)c2cccnc12 [Entry 10] | – | – | > 15 µM | > 15 µM | 2.53 ± 0.71 µM | – | –
4 | Oc1c(C(Nc2nccs2)c2ccco2)cc(Cl)c2cccnc12 (stereo not shown) [Entry 19, 5-Chloro-7-(furan-2-yl(thiazole-2-ylamino)methyl)quinolin-8-ol] | > 50 µM | 2.75 ± 0.4 µM | – | – | – | 2.53 ± 0.13 µM | –
5 | Cc1ccc(S(=O)(=O)Nc2cccc3cccnc23)cc1 [Entry 32, 8-quinolinyl p-toluenesulfonamide] | 6.97 ± 0.25 µM | > 15 µM | – | – | – | 0.308 ± 0.04 µM | b = bottom value in the dose-response curve, hMetAP1 (hMetAP1): 21%; IC50 (HeLa): 1.12 ± 0.2 µM; IC50 (Jurkat-T): 0.79 ± 0.08 µM; IC50 (HUVEC [2]): 1.47 ± 0.2 µM; b = bottom value of the curve, Calcein-AM HFF (HFF): 21%; IC50 (HFF): 0.909 ± 0.12 µM; Immunoblot Ac-p53 (SIRT1): − (−, <2.0); effect on the levels of Ac-p53 (SIRT1; HUVEC): no effect; Immunoblot Met-14-3-3γ (MetAP): − (−, >1.5); effect on the levels of Met-14-3-3γ (MetAP): no effect
6 | COc1ccc(CN(Cc2ccc(OC)cc2)c2ccc(O)c3ncccc23)cc1 [Entry 37, 5-(N,N-Di[(4-methoxy)benzyl])amino-8-hydroxyquinoline] | 1.46 ± 0.3 µM | > 40 µM | – | – | – | 0.551 ± 0.08 µM | b = bottom value in the dose-response curve, hMetAP1 (hMetAP1): 32%
7 | Oc1c(CN2CCOCC2)ccc2cccnc12 [Entry 12] | – | – | > 50 µM | > 15 µM | > 20 µM | – | –
8 | O=C(Nc1ccc(F)cc1)Oc1c(Cl)cc(Cl)c2cccnc12 [Entry 25, 5,7-Dichloroquinolin-8-yl 4-fluorophenylcarbamate] | > 15 µM | > 15 µM | – | – | – | – | IC50 (HUVEC [1]; [4]): 3.58 ± 0.9 µM
9 | Oc1c(I)cc(I)c2cccnc12 [Entry 11] | – | – | > 15 µM | > 15 µM | 2.62 ± 0.08 µM | – | –
10 | Nc1cccc2cccnc12 [Entry 31, 8-aminoquinoline] | > 15 µM | > 15 µM | – | – | – | – | IC50 (HUVEC [1]; [4]): > 50 µM
11 | Oc1ccc(Cl)c2cccnc12 [Entry 4, Cloxyquin, reference compound] | – | – | – | – | – | 1.41 ± 0.1 µM | –
12 | Oc1c(I)cc(Cl)c2cccnc12 [Entry 7, Clioquinol, reference compound] | > 15 µM | 2.39 ± 0.31 µM | – | – | – | 2.42 ± 0.5 µM | IC50 (hMetAP1; IC50 MetAP1 with Co2+, Co2+ metalloform, data not shown): > 50 µM
13 | O=C(Nc1ccccc1)Oc1ccc(Cl)c2cccnc12 [Entry 22, 5-chloroquinolin-8-yl phenylcarbamate] | > 15 µM | 5.26 ± 0.6 µM | – | – | 1.21 ± 0.51 µM | – | b = bottom value in the dose-response curve, hMetAP2 (hMetAP2): 24%; inhibition at 10 µM (hMetAP2): > 90%; IC50 (HUVEC [1]; [4]): 1.2 µM
14 | Oc1c(Cl)cc(Cl)c2cccnc12 [Entry 9] | – | – | > 15 µM | > 15 µM | 3.64 ± 0.53 µM | – | –
15 | Oc1c(C(c2ccccc2)N2CCOCC2)cc(Cl)c2cccnc12 (stereo not shown) [Entry 18, 5-Chloro-7-(morpholino(phenyl)methyl)quinolin-8-ol] | 14 µM | – | – | – | – | 1.92 ± 0.6 µM | IC50 (HUVEC [2]): 3.55 ± 0.9 µM; b = bottom value of the curve, Calcein-AM HFF (HFF): 18%; IC50 (HFF): 3.66 ± 0.7 µM
16 | Oc1cccc2cccnc12 [Entry 1, 8-hydroxyquinoline] | – | – | – | – | – | 6.21 ± 1.1 µM | IC50 (hMetAP1; IC50 hMetAP1): > 15 µM
17 | COc1ccc(N2CCN(Cc3cc(Cl)c4cccnc4c3O)CC2)cc1 [Entry 17, 5-Chloro-7-((4-(4-methoxyphenyl)piperazin-1-yl)methyl)-quinolin-8-ol] | > 15 µM | > 15 µM | – | – | – | 1.46 ± 0.33 µM | level of Ac-p53 compared to DMSO treated cells (SIRT1; 10 μM, HUVEC): did increase; Immunoblot Ac-p53 (SIRT1): + (+, 2.0–7.0); Immunoblot Met-14-3-3γ (MetAP): − (−, >1.5)
18 | C=CCOc1cccc2ccc(C#N)nc12 [Entry 30, 8-(Allyloxy)quinoline-2-carbonitrile] | > 15 µM | > 15 µM | – | – | – | > 50 µM | –
19 | C=CCOc1c(Cl)cc(Cl)c2cccnc12 [Entry 28, 8-(Allyloxy)-5,7-dichloroquinoline] | > 15 µM | > 15 µM | – | – | – | 2.32 ± 0.23 µM | –
20 | O=C(NCCCl)Oc1c(Cl)cc(Cl)c2cccnc12 [Entry 21, 5,7-Dichloroquinolin-8-yl 2-chloroethylcarbamate] | > 15 µM | – | – | – | – | – | IC50 (HUVEC [1]; [4]): 2.62 ± 0.5 µM
21 | O=C(Nc1ccc(O)c2ncccc12)N1CCOCC1 [Entry 42, N-(8-Hydroxyquinolin-5-yl)morpholine-4-carboxamide] | > 40 µM | > 40 µM | – | – | – | 1.88 ± 0.3 µM | –
22 | Cc1ccc2cccc(O)c2n1 [Entry 2] | – | – | > 15 µM | > 15 µM | 2.7 ± 0.61 µM | – | –
23 | CCOP(=O)(OCC)Oc1ccc(Cl)c2cccnc12 [Entry 26, 5-chloroquinolin-8-yl diethyl phosphate] | > 15 µM | > 15 µM | – | – | – | > 50 µM | –
24 | Oc1c(Br)cc(Cl)c2cccnc12 [Entry 8] | – | – | > 15 µM | > 15 µM | 2.21 ± 0.6 µM | – | –
25 | CCCCCCN(CCCCCC)c1ccc(O)c2ncccc12 [Entry 36, 5-(N,N-Di-n-hexyl)amino-8-hydroxyquinoline] | > 40 µM | > 40 µM | – | – | – | 0.789 ± 0.21 µM | –

The next lines start with results.

Row | IC50 (hMetAP1; [3]) | IC50 (hMetAP2) | IC50 (hMetAP1; [5]) | IC50 (hMetAP2; [6]) | SMILES | IC50 (HUVEC [1]; [7]) | IC50 (HUVEC [1]; [8]) | also measured
26 | – | – | 17.3 ± 1.7 µM | > 15 µM | Cc1ccc2c([N+](=O)[O-])cc([N+](=O)[O-])c(O)c2n1 [Entry 43] | 15.7 ± 1.3 µM | – | –
27 | – | – | > 15 µM | > 15 µM | OCCOc1ccc(Cl)c2cccnc12 [Entry 29] | 2.4 ± 0.3 µM | – | –
28 | – | – | > 40 µM | > 40 µM | CC(=O)Nc1ccc(O)c2ncccc12 [Entry 38] | 10.2 ± 1.1 µM | – | b = bottom value in the dose-response curve, HUVEC (HUVEC [1]; 3H-T uptake, noted only when above 15%): 28%
29 | – | – | > 15 µM | > 15 µM | O=[N+]([O-])c1cc(Cl)c2cccnc2c1O [Entry 44] | 7.73 ± 0.77 µM | – | –
30 | > 15 µM | > 15 µM | – | – | CCOC(=O)COc1ccc([N+](=O)[O-])c2cccnc12 [Entry 49, ethyl 2-(5-nitroquinolin-8-yloxy)acetate] | – | 7.3 ± 0.81 µM | –
31 | 21 µM | > 15 µM | – | – | Cc1ccc(S(=O)(=O)Nc2ccc([N+](=O)[O-])c3cccnc23)cc1 [Entry 55, 4-methyl-N-(5-nitroquinolin-8-yl)benzene-sulfonamide] | – | 0.305 ± 0.07 µM | b = bottom value in the dose-response curve, hMetAP1 (hMetAP1): 19%; IC50 (HeLa): 1.03 ± 0.2 µM; IC50 (Jurkat-T): 0.82 ± 0.15 µM; IC50 (HUVEC [2]): 1.46 ± 0.21 µM; b = bottom value of the curve, Calcein-AM HFF (HFF): 21%; IC50 (HFF): 0.783 ± 0.11 µM; Immunoblot Ac-p53 (SIRT1): − (−, <2.0); effect on the levels of Ac-p53 (SIRT1; HUVEC): no effect; Immunoblot Met-14-3-3γ (MetAP): − (−, >1.5); effect on the levels of Met-14-3-3γ (MetAP): no effect
32 | 7.21 ± 1.3 µM | 20.1 µM | – | – | CCN(CC)c1ccc(O)c2ncccc12 [Entry 35, 5-(N,N-Diethyl)amino-8-hydroxyquinoline] | – | 0.329 ± 0.17 µM | b = bottom value in the dose-response curve, hMetAP1 (hMetAP1): 29%; b = bottom value in the dose-response curve, hMetAP2 (hMetAP2): 25%
33 | > 15 µM | > 50 µM | – | – | C=CCOc1ccc(Cl)c2cccnc12 [Entry 27, 5-chloro-8-allyloxyquinoline] | – | > 50 µM | inhibition at 10 µM (hMetAP2): > 90%
34 | > 15 µM | 1.06 ± 0.5 µM | – | – | NC(=O)COc1ccc([N+](=O)[O-])c2cccnc12 [Entry 50, 2-(5-nitroquinolin-8-yloxy)acetamide] | – | 6.3 ± 1.4 µM | –
35 | – | – | > 40 µM | > 15 µM | Nc1cc(Cl)c2cccnc2c1O [Entry 45] | 0.273 ± 0.07 µM | – | Immunoblot Ac-p53 (SIRT1): − (−, <2.0); effect on the levels of Ac-p53 (SIRT1; HUVEC): no effect; Immunoblot Met-14-3-3γ (MetAP): − (−, >1.5); effect on the levels of Met-14-3-3γ (MetAP): no effect
36 | > 40 µM | > 40 µM | – | – | CC(C)S(=O)(=O)Nc1ccc(O)c2ncccc12 [Entry 41, N-(8-Hydroxyquinolin-5-yl)propane-2-sulfonamide] | – | 12.9 ± 0.13 µM | –
37 | > 15 µM | 0.434 ± 0.1 µM | – | – | CC(C)(C)C(=O)Oc1ccc([N+](=O)[O-])c2cccnc12 [Entry 46, 5-nitroquinolin-8-yl pivalate] | – | – | Immunoblot Ac-p53 (SIRT1): ++ (++, 7.1–11.6); Immunoblot Met-14-3-3γ (MetAP): + (+, ≥1.5)
38 | – | – | – | > 15 µM | O=S(=O)(O)c1ccc(O)c2ncccc12 [Entry 6] | > 50 µM | – | –
39 | > 40 µM | > 40 µM | – | – | CCCCCC(=O)Nc1ccc(O)c2ncccc12 [Entry 39, N-(8-Hydroxyquinolin-5-yl)hexanamide] | – | 8.45 ± 0.91 µM | –
